# Assay outcomes: PubChem BioAssay, Broad Institute
# In the library only some 3% were active in any assay of this set; here they are far more common.
# C2C12 statin: suppressors of statin myotoxicity in C2C12 myotubes, primary screen, cell-based, single point, plate reader; AID 602340, 2012; rescue of ATP level, % at 7.49 µM; C2C12 myotubes + simvastatin, ATP luminescence, 48 h; scaled: DMSO 0, geranylgeraniol control 100; 0.78% of 330,000 active;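 active = mean ATP rescue above about 67%, or every replicate alone reaching that limit, limit read from the data, passing the limit was not always enough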;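 also: myotubes were challenged with 10 µM simvastatin during compound exposure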
# Cneo AK release: Cryptococcus neoformans cell lysis inducers, primary screen, AK release luminescence, single concentration; lysis activity, % at 15 µM; AID 651654, 2012; 0.2% of 360,000 active; C. neoformans lysis, adenylate kinase release luminescence, 4 h; normalised: neutral wells 0, clomiphene wells 100;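 active = mean lysis activity across replicates of at least 80%, whatever share of replicates individually reach that level; inactive = mean lysis activity below 80%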
#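 Test system: log-phase Cryptococcus neoformans yeast cells; Quantity: yeast cell density of 5 × 10^6 cells/mL; Buffer or medium: YPD; Doses: single compound concentration per well; Timing: 4 h at 37 °C static, read 1 h later; Measured by: AK luminescence; Read-out basis: lysis from increased AK signal; Control set: Clomiphene as positive control.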
# PGC1a acetyl inh: inhibitors of PGC1a acetylation signal, primary screen, cell-based, U2OS, AlphaScreen, inhibitor mode. AlphaScreen anti-acetyl-lysine; with virally co-expressed GCN5 acetyltransferase. inhibition, % at 15.6 µM. 0.17% of 350,000 active. AID 651687, 2012;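 active = every replicate shows inhibition of at least 40%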;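 also: 0% = neutral control wells and 100% = positive control wells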
# SIRT5 inh: SIRT5 desuccinylase inhibitors, primary screen, biochemical, fluorescence imaging, single point, set 5 | NAD-dependent protein deacylase sirtuin-5, mitochondrial (Homo sapiens), Q9NXA8 | Purified SirT5, succinyl-peptide AMC, trypsin-coupled fluorescence | 1.1% of 330,000 active | inhibition, % at 15 µM; in the data active = inhibition above about 15%
# Target sequence (Q9NXA8 whole entry, looked up): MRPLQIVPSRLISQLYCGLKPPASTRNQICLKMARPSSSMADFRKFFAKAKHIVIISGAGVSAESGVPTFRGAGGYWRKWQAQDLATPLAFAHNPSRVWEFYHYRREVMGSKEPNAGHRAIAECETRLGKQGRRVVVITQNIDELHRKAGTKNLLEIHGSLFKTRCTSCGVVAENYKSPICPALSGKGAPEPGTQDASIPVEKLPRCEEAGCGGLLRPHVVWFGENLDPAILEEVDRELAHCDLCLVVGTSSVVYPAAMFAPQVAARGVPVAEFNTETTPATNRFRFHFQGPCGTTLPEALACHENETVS
# rRNA inh HTS: reduced GFP signal of wild-type E. coli, primary screen, bacterial rRNA inhibitor project, GFP/RFP fluorescence, OD600, single point; GFP signal change (wild-type ribosome), % (test concentration not listed); E. coli WT GFP vs humanized-ribosome RFP mutants, 24 h; stronger effect = lower value; DMSO median 0, no signal -100; AID 720706, 2013; 1.6% of 350,000 active;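 active = significant combined selectivity score with lowered wild-type GFP, culture density cut under 30%, mutant RFP and density less affected; inactive = any of these conditions unmet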
# S100A4 MyoIIA: inhibitors of S100A4-myosin IIA peptide binding, primary screen, biochemical, fluorescence polarization, TAMRA-MyoIIA peptide. Protein S100-A4 (Homo sapiens), P26447. inhibition, % at 10.7 µM. 0.14% of 360,000 active;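 active = mean inhibition of at least 70% across replicates, with every replicate also reaching that level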
# Target sequence (P26447 whole entry, looked up): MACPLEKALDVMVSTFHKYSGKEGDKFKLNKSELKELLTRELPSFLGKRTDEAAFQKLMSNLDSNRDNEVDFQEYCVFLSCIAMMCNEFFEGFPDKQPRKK
#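 Material: human S100A4 monomer with TAMRA-labelled myosin IIA peptide; buffer or medium: HEPES pH 7.2 with CaCl2, KCl, NaCl, DTT, Triton; compound dosing: one concentration per compound; schedule: 5 min incubation before reading; benchmarks: neutral control DMSO, positive control TFP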
# Starred values were filed as active, the others as inactive; / = no result shown.
SMILES,C2C12 statin,Cneo AK release,PGC1a acetyl inh,SIRT5 inh,rRNA inh HTS,S100A4 MyoIIA
CCc1ccc(C2=CC(c3cc(Br)ccc3F)n3ncnc3N2)cc1 (centres undefined),-14,-8,-1,/,/,/
COc1ccc(S(=O)(=O)Nc2ccc3c(c2)C(=O)N([C@H](C)CO)C[C@@H](C)[C@H](CN(C)S(=O)(=O)c2cccs2)OCCCC[C@H](C)O3)cc1,102*,-1,-12,14,3,-11
CC1CCCCC12NC(=O)N(CC(=O)Nc1ccc(N3CCOCC3)cc1)C2=O (centres undefined),/,/,/,16*,5,0
CN(C)C(=O)c1cccc(-c2ccccc2[C@H]2[C@H](C#N)N(C(=O)C3CCCC3)[C@H]2CO)c1,/,/,/,0,9,-5
COCC(=O)N1CC2(C1)CN(Cc1ccccc1F)[C@H](CO)c1[nH]c3cc(OC)ccc3c12,/,/,16,0,-3,-5
CCC(=O)N1C[C@H]2[C@@H](c3ccccc31)[C@@H](CO)N2Cc1cc(F)ccc1F,24,-5,-7,28*,-6,7
O=C(CC1CC1)Nc1ccc2c(c1)[C@@H]1C[C@@H](CC(=O)N3CCc4ccccc4C3)O[C@H](CO)[C@@H]1O2,3,24,2,0,2,-6
CN1c2ccc(-c3ccc(F)cc3)cc2[C@@H]2[C@@H](CCN2S(=O)(=O)c2cccc(F)c2)[C@@H]1CO,-34,1,-13,6,1,-5
CO[C@@H]1CN(C)C(=O)c2ccc(NC(=O)c3ccc4c(c3)OCO4)cc2OC[C@@H](C)N(CCC(F)(F)F)C[C@@H]1C,34,0,-14,11,-10,-10
COc1ccc(S(=O)(=O)N(C)C[C@@H]2Oc3ccc(NC(=O)Cc4ccccc4)cc3C(=O)N([C@H](C)CO)C[C@H]2C)cc1,-7,0,12,-1,-4,2
Cc1cc(C(=O)Nc2cccc3c2O[C@H](CN(C)CC2CC2)[C@H](C)CN([C@H](C)CO)C3=O)n(C)n1,3,2,7,16*,2,0
C[C@H]1CN([C@@H](C)CO)C(=O)Cc2cc(NC(=O)Nc3cccc4ccccc34)ccc2O[C@@H]1CN(C)C(=O)Nc1ccc2c(c1)OCO2,0,1,-17,6,-2,-2
O=C(C[C@@H]1C[C@H]2c3cc(NS(=O)(=O)c4ccc(F)cc4)ccc3O[C@H]2[C@H](CO)O1)NCc1ccccc1,-24,-2,2,-3,-2,-34
C[C@H](CO)N1C[C@H](C)[C@H](CN(C)S(=O)(=O)c2ccc(F)cc2)Oc2cc(Br)ccc2S1(=O)=O,-55,0,-23,2,-4,1
C[C@@H]1CN([C@@H](C)CO)C(=O)Cc2cc(NC(=O)CCN3CCOCC3)ccc2O[C@@H]1CN(C)C,8,7,-6,3,1,128*
CCOC(=O)C(C)OC(=O)C1=C(C)NC(=O)NC1c1ccc2c(c1)OCO2 (centres undefined),-3,2,/,20*,5,-9
CC(=O)c1ccc(NC(=S)N2CC(C)CC(C)C2)cc1 (centres undefined),-8,/,/,16*,-2,5
NC(=O)CCN1CCC(c2nc3ccccc3s2)CC1,5,-1,7,24*,4,-4
COCCn1c(-c2ccc(Cl)cc2)cnc1SCC(=O)NCCc1ccc(OC)c(OC)c1,/,/,/,0,-22*,0
Cc1cccc(/C(N)=N/OC(=O)COc2ccccc2Cl)c1,/,/,/,17*,2,-3
CC(=O)N1c2ccc(S(=O)(=O)N(C)c3cc(C)ccc3C)cc2CC1C (centres undefined),-8,1,-4,-2,-29*,-10
CCc1c(Cl)nc(N)nc1Nc1ccccc1Cl,3,0,/,-1,/,-2
Cc1ccc(S(=O)(=O)Nc2cccc3c2O[C@H](CN(C)S(C)(=O)=O)[C@H](C)CN([C@H](C)CO)C3=O)cc1,-17,-1,-1,2,4,4
COc1ccc(OCCNS(=O)(=O)c2ccc3oc4ccccc4c3c2)cc1,101*,1,4,/,/,/
CNc1nc(NCc2ccccc2)c2sccc2n1,-2,0,/,20*,6,1
